# Measurements collected from several papers.
# Each line is one published result; the experiments were not run side by side.
# Target: Serine/threonine-protein kinase Nek6 (NEK6, Homo sapiens, UniProt Q9HC98)
SMILES,assay,conditions,quantity,value
N#CC1(c2ccccn2)CCN(Cc2cc(C(=O)O)c(=O)n3ccccc23)CC1,"cell-free assay, competition with immobilised ligand",1 µM,remaining binding,100%
Nc1ncc(-c2nc(N3CCOCC3)nc(N3CCOCC3)n2)c(C(F)F)n1,"binding, competition with immobilised ligand",10 µM,remaining binding,100%
Cn1cncc1[C@](O)(COc1ccc(C#N)cc1-c1ccc(OC(F)(F)F)cc1)c1ccc(C#N)cc1,"cell-free assay, competition with immobilised ligand",1 µM,remaining binding,95%
Cn1cc(-c2cc(F)cc(N3CCn4c(cc5c4CCCC5)C3=O)c2CO)cc(Nc2ccc(N3CCN(C4COC4)CC3)cn2)c1=O,"enzyme activity, inhibitor",0.1 µM,inhibition,6%
COc1ncccc1-c1cnn2ccc(N3CCN(C(=O)OC(C)C)CC3)nc12,"binding, competition with immobilised ligand",1 µM,remaining binding,68%
Cc1nn(C)cc1-c1nc2c(N3CCN(Cc4ccc(Cl)cc4)CC3)c(Cl)cnc2[nH]1,"binding, competition with immobilised ligand",1 µM,remaining binding,100%
O=c1[nH]c2ccccc2n1C1CCN(Cc2ccc(-c3[nH]c4cc5ncnc5cc4nc3-c3ccccc3)cc2)CC1,cell-free assay,0.5 µM,remaining signal,98.2%
COc1cc(Nc2ncc(F)c(Nc3ccc4c(n3)NC(=O)C(C)(C)O4)n2)cc(OC)c1OC,"binding, competition with immobilised ligand",10 µM,inhibition,100%
Cn1cc(-c2cccc(N3CCc4c(sc5c4CC(C)(C)C5)C3=O)c2CO)cc(Nc2ccncn2)c1=O,"enzyme activity, inhibitor",1 µM,inhibition,4%
O=C1Nc2ccc3ncsc3c2/C1=C/c1cnc[nH]1,"enzyme activity, inhibitor",0.5 µM,remaining activity,93.2%
